In the library only some 4.2% were active in any assay of this set; here they are far more common.
CHOP inhibitor – blocks CHOP induction under ER stress; 220,000 compounds, 3.8% hits; inhibition, % at 10 µM; CHO-K1 CHOP-promoter luciferase, tunicamycin-induced, 15-18 h; AID 2732;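 active means compounds that reduced the stress-induced luciferase reporter signal by more than about 70% of percent inhibition, limit read from the data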
Hep lipid drop – hepatic lipid droplet formation modulation | AML12 mouse hepatocytes, oleate lipid droplets, BODIPY imaging | inhibition, % at 6.5 µM | 240,000 compounds, 0.4% hits;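 active means lipid droplet intensity inhibited by at least 50%, with more than 500 cells counted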
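Assay system: AML12 hepatocytes (mouse); Probe or stimulus: oleic acid at 100 µM to induce lipid droplet formation; Dosing: compound at 6.5 µM only; Schedule: compound with oleate, overnight; Detection: fluorescence imaging, 20x objective, two fields per well; Measure: % inhibition of lipid droplet signal.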
CHOP UPR activ – activators of apoptotic arm of unfolded protein response (CHOP) | CHO-CHOP luciferase reporter, UPR activation, luminescence; percent of tunicamycin response over DMSO baseline | AID 449763 | 330,000 compounds, 0.34% hits | activation, % at 10 µM;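 active means at 10 µM dose, activation of 40% or more, normalized to positive control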
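measured by = luciferase luminescence | assay system = CHO-CHOP cells, stable luciferase reporter of PERK-eIF2a-CHOP signalling | amount = 500 reporter cells seeded per well | timing = 6 h compound exposure at 37 °C after overnight seeding | controls = positive tunicamycin 10 µg/mL, negative DMSO alone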
XBP1 UPR activ – adaptive UPR (XBP1) activation; 330,000 compounds, 0.33% hits; AID 463104; CHO-XBP1 luciferase reporter, IRE1-XBP1 UPR activation, luminescence; percent of tunicamycin response, DMSO as zero; activation, % at 20 µM;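 active means versus positive control, 20 µM dose yields 30% or more activation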
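Assay system: CHO-XBP1 luciferase reporter cells; Schedule: 6 h treatment, 37 °C; Detection: glow luminescence from Steady-Glo reagent; Benchmarks: high control tunicamycin 10 µg/mL final, low control DMSO vehicle only.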
TMEM16A inh – mouse TMEM16A channel inhibition, primary screen. normalized B-score (activity score, 25-100; higher = stronger inhibition) at 10 µM. HEK293 TMEM16A/YFP iodide influx fluorescence, ionomycin. Q8BHY3. 310,000 compounds, 1.2% hits;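 active means ratio plate-corrected score three or more library SD toward inhibition, starting fluorescence score within five deviations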;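 further: score derived from kinetic fluorescence span divided by baseline fluorescence per well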
Target sequence (Q8BHY3 whole entry, looked up): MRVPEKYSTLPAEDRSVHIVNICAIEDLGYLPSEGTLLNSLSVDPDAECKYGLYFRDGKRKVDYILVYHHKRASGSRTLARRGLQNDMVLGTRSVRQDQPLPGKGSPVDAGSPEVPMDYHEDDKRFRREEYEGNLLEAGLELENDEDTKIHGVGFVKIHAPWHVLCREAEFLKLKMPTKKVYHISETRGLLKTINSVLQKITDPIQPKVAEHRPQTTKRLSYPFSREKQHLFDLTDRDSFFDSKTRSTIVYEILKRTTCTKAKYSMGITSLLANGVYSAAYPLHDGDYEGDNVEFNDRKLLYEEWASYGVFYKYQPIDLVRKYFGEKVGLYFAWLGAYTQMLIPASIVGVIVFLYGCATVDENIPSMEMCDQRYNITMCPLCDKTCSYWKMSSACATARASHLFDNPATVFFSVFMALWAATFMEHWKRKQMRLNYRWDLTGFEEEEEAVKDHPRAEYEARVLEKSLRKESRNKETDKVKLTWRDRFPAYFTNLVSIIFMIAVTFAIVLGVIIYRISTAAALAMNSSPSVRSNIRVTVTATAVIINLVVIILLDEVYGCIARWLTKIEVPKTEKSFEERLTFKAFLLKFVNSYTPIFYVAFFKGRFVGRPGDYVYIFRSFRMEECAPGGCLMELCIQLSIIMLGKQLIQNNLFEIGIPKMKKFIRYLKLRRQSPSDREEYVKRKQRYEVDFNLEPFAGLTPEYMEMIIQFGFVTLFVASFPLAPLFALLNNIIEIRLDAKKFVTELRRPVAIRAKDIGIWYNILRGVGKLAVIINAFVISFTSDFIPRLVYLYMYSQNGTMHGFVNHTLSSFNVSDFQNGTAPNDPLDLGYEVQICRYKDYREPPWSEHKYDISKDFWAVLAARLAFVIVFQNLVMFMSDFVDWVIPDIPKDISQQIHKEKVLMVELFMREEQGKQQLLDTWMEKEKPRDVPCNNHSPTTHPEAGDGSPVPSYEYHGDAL
ANO1 activ – activates or potentiates the mouse TMEM16A chloride channel; HEK293 TMEM16A/YFP-H148Q/I152L, iodide quench fluorescence; active compounds read low; B-score at 10 µM; 340,000 compounds, 0.3% hits; AID 623877;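 active means fluorescence-ratio B-score plate-corrected deviation score at least 3 library SD below zero, with starting fluorescence score within 5 deviations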;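 further: channel opened by trigger with iodide after compound preincubation; score built on the fluorescence ratio of max minus min over baseline; more negative score means more quench and so TMEM16A activation or potentiation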
Of the large screens only hits and unclear results are named; the others gave an inactive call.

O=C(Cc1ccccc1F)Nc1cccc(S(=O)(=O)N2CCOCC2)c1	none (no result: CHOP inhibitor, Hep lipid drop, TMEM16A inh)
O=C1NN(c2ccccc2)C(=O)/C1=C/c1ccc(Sc2cccc3ccccc23)o1	CHOP inhibitor 104
CCC(C)[C@H](NC(=O)N1CCN(c2cccc(C(F)(F)F)c2)CC1)C(=O)OC (some centres undefined)	CHOP inhibitor 81
Cc1cccc(NC(=O)C2CC(O)CN2C(=O)Oc2ccccc2)c1 (centres undefined)	none (no result: CHOP inhibitor)
CNC(=O)COC(=O)c1[nH]c(C)c(C(C)=O)c1C	none
CSc1ccc(CN2CCN(C(=O)CC(C)C)CC2)cc1	none (no result: CHOP inhibitor)
O/N=C/c1cc(Br)cc(Br)c1OCc1ccccc1	CHOP inhibitor 92
Cc1ccccc1C(=O)N1c2ccccc2OCC1C(C)(C)C (centres undefined)	none (no result: CHOP inhibitor, Hep lipid drop)
Cc1ccc(-c2csc(=Nc3cccnc3)n2CCCN2CCCC2=O)cc1C	none
Cc1nc(CSc2ccc(Cl)cc2)cc(NCc2ccccc2)n1	CHOP inhibitor 91
c1csc(C(c2nnnn2C2CCCCC2)N2CCCC3(CCCCC3)C2)c1 (centres undefined)	CHOP inhibitor 82
Cc1cc(C)cc(NC(=O)Nc2ccc3c(c2)N(C)C(=O)CS3)c1	CHOP inhibitor 87 (no result: Hep lipid drop)
CC1N(O)C(c2ccc(Cl)cc2Cl)N(O)C1(C)C (centres undefined)	none
O=C(Cn1[nH]c(=O)c2ccccc2c1=O)Nc1cccc(S(=O)(=O)N2CCCCCC2)c1	TMEM16A inh 100
CC(C)NC(=S)N/N=C/c1cc(Br)ccc1O	CHOP inhibitor 77
CC(C)CC(=O)NC(c1cccs1)c1ccc2cccnc2c1O (centres undefined)	CHOP inhibitor 79
Cc1nn(C(C)C(=O)Nc2sc3c(c2C#N)CCCC3)c(C)c1[N+](=O)[O-] (centres undefined)	TMEM16A inh 100 (no result: Hep lipid drop)
Cc1cc(C)c(O)c(-c2cc(C(=O)Nc3ccc(S(=O)(=O)N4CCOCC4)cc3)[nH]n2)c1	CHOP inhibitor 85, TMEM16A inh 25
Cc1c(-c2ccccc2)c(=O)oc2cc(O)ccc12	none (no result: CHOP inhibitor)
O=C(NCc1ccccn1)c1ccc(Cl)c(S(=O)(=O)NCc2ccccc2)c1	none (no result: CHOP inhibitor, Hep lipid drop, TMEM16A inh)
CCOc1cc(O)c(-c2[nH]ncc2-c2nc(C)cs2)cc1CC	TMEM16A inh 25
CCCCCCOc1ccc(NC(=O)CC2C(=O)N(CC)C(=S)N2Cc2ccco2)cc1 (centres undefined)	CHOP inhibitor 91
Clc1ccc(-n2ncc3c(N4CCCC4)ncnc32)cc1	CHOP inhibitor 78
COc1ccc(NC(=O)CN(C)C(=O)c2ccccc2OCC(=O)Nc2cccc(C(F)(F)F)c2)cc1	none (no result: CHOP inhibitor, Hep lipid drop)
Cc1[nH]nc(-c2ccc(O)cc2O)c1-c1ccc(Cl)cc1	TMEM16A inh 100 (no result: Hep lipid drop)
CCOc1ccc2nc(SCC(=O)c3ccccc3)sc2c1	CHOP inhibitor 94
Cc1cccc(NS(=O)(=O)c2ccc(Cl)cc2)n1	none (no result: CHOP inhibitor)
O=C(Nc1nc(=O)c2ccccc2s1)c1ccc(F)cc1	CHOP inhibitor 91
COC(=O)c1sc(N2C(=O)c3oc4ccccc4c(=O)c3C2c2cccc(O)c2)nc1C (centres undefined)	CHOP inhibitor 75
CCOC(=O)c1ccc(NC(=O)Cn2nc(C)c3ccccc3c2=O)cc1	none (no result: CHOP inhibitor)
CN(C)C(=O)c1cc(Cl)ccc1Sc1cc(Cl)ccc1Cl	none
Cc1ccccc1C(=O)Nc1ccc2c(C#N)c3nc4ccccc4nc3n2c1	CHOP inhibitor 96
CCN(Cc1ccccc1)S(=O)(=O)c1ccc(S(=O)(=O)N(Cc2cccc(OC)c2)CC2CCCO2)cc1 (centres undefined)	TMEM16A inh 25
Cn1cccc1Cc1nnc(SCC(=O)Nc2cccc(F)c2)n1-c1ccc(F)cc1	none
Brc1ccc(-c2cn3nc4c(nc3n2)CCCC4)cc1	CHOP inhibitor 96
Nn1cc(-c2ccccc2)nc1SCC(=O)NCC1CCCO1 (centres undefined)	ANO1 activ -20
CC(C)C(c1nnnn1Cc1ccccc1)N1CCc2ccccc2C1 (centres undefined)	CHOP inhibitor 76
N#Cc1c(NC(=O)CSc2nc(N)cc(=O)[nH]2)sc2c1CCCC2	none
CCc1cccc(NC(=O)C2CCCN2S(=O)(=O)c2ccc3c(c2)CC(C)N3C(C)=O)c1 (centres undefined)	none (no result: CHOP inhibitor)
COc1ccc(CN(C(=O)CSc2nnc(-c3ccccc3C)o2)c2ccc(F)cc2)cc1	none
Cc1cc(C)c2c(N)c(C(=O)NN3CC(=O)N(c4ccccc4)CC3=O)sc2n1	none
CCN1CCN(S(=O)(=O)c2ccc(C)c([N+](=O)[O-])c2)CC1	none
S=C(c1ccc(-c2cc(Cl)ccc2Cl)o1)N1CCOCC1	CHOP inhibitor 70
O=C1N/C(=N\N=C\c2cccs2)SC1Cc1cccc(Cl)c1 (centres undefined)	CHOP inhibitor 88
COc1ccc(CC2(CO)CCN(Cc3cc4ccccc4o3)CC2)cc1	TMEM16A inh 25
CC(C(=O)O)n1cc(C#N)c(=O)[nH]c1=O (centres undefined)	none (no result: CHOP inhibitor, Hep lipid drop, CHOP UPR activ, XBP1 UPR activ, TMEM16A inh)
CCN(CC(=O)NCCCN1CCOCC1)S(=O)(=O)c1ccc(F)cc1	none (no result: CHOP inhibitor)
Cc1sc2ncn(CCn3cnc4sc(C)c(C)c4c3=O)c(=O)c2c1C	CHOP inhibitor 90
CCc1nnc(NC(=O)c2ccc(S(=O)(=O)N3CCc4ccccc4C3)cc2)s1	CHOP inhibitor 82
COc1ccc(-n2nc(C(=O)Nc3nc4ccc(OC)cc4s3)c3ccccc3c2=O)c(OC)c1	CHOP inhibitor 88 (no result: ANO1 activ)
CCOC(=O)c1cccc2c1-c1ccccc1/C2=N/O	CHOP inhibitor 81.6 (no result: Hep lipid drop)
COc1ccc(CNC(=O)C2CC(c3ccc(F)cc3)=NO2)cc1 (centres undefined)	none (no result: Hep lipid drop)
COc1cccc(OCCSc2nc(N)cc(N)n2)c1	TMEM16A inh 25
CC(OC(=O)CN(C)S(=O)(=O)c1ccc(Cl)cc1)C(=O)Nc1cccc(Cl)c1 (centres undefined)	CHOP inhibitor 83
O=C(OCCNc1nc(-c2ccccc2)nc2ccccc12)c1cccnc1	none
Cc1cc(C)c(NC(=O)CN2C(=O)NC3(CCCCC3)C2=O)c(Cl)c1	CHOP inhibitor 71 (no result: Hep lipid drop)
CCCCN(CC)c1nc(-c2ccncc2)nc2ccccc12	CHOP inhibitor 80
Cc1ccc(/C=C2\Sc3ccccc3C2=O)s1	CHOP inhibitor 70.4 (no result: Hep lipid drop)
O=[N+]([O-])c1ccccc1S(=O)(=O)N1CCN(Cc2ccc3c(c2)OCO3)CC1	none
CCCCN(C(=O)CCCc1nc2ccccc2s1)c1c(N)n(CC(C)C)c(=O)[nH]c1=O	none (no result: CHOP inhibitor, Hep lipid drop, TMEM16A inh)
CN(C)/C=C(/C#N)C(=O)c1cccc(Oc2ccc(C(C)(C)C)cc2)c1	CHOP inhibitor 93.2
Cc1cc(C(=O)CSc2nnnn2-c2ccc(O)cc2)c(C)n1C	none
O=C(N/N=C\c1ccc([N+](=O)[O-])s1)c1cncc(Br)c1	CHOP inhibitor 95
OC(c1ccccc1)c1cccnc1 (centres undefined)	none
CCCOc1ccc(NC(=O)C2CC(=O)N/C(=N/N=C(C)/C=C/c3ccc(N(C)C)cc3)S2)cc1 (centres undefined)	CHOP inhibitor 71.5
